Assay [1] is described as follows: Cell cycle arrest in estrogen receptor deficient human MDA468 cells assessed as accumulation at S phase at 1 uM after 24 hrs by flow cytometry. In kind it is functional, cell-based. Conditions: MDA-MB-468. The procedure, abridged: (§1)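 MDA 468 breast cells were left untreated or exposed for 24–72 h. Cellular DNA content was measured by flow cytometry, with 10 000 events per sample. Percentages in pre-G1, G1, S and G2/M were taken from the DNA histograms and compared with the nontreated control. Independent analyses were run ≥3 times.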

Assay [2] is described as follows: Antiproliferative activity against estrogen receptor deficient human MDA468 cells after 72 hrs by MTT assay. As to conditions: MDA-MB-468, 72 h. The class given is functional. The procedure, abridged:
(§2)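 Growth inhibition was tested in triplicate in breast lines MCF-7 (ER +ve) and MDA 468 (ER −ve). Values are means of three independent experiments, reported as GI50.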

Assay [3] can be described thus: Cell cycle arrest in estrogen receptor deficient human MDA468 cells assessed as accumulation at G2/M phase at 0.1 uM after 24 hrs by flow cytometry. As to conditions: MDA-MB-468. In kind it is functional, cell-based. The procedure, abridged: as §1
For assay [4], the system named is MCF7. As to the kind of experiment: Antiproliferative activity against estrogen receptor positive human MCF7 cells after 72 hrs by MTT assay. The class given is functional. Conditions: MCF7, 72 h. The procedure, abridged:
as §2

The subject of another assay is MDA-MB-468. As to the kind of experiment: Induction of apoptosis in estrogen receptor deficient human MDA468 cells assessed as accumulation at preG1 phase at 1 uM after 24 hrs by flow cytometry. The class given is functional, cell-based. A digest of the protocol:
as §1

Assay [5] in a line: Cell cycle arrest in estrogen receptor deficient human MDA468 cells assessed as accumulation at G2/M phase at 1 uM after 24 hrs by flow cytometry. The class given is functional, cell-based. Conditions: MDA-MB-468. A digest of the protocol:
as §1

Assay [6] in a line: Cell cycle arrest in estrogen receptor deficient human MDA468 cells assessed as accumulation at G2/M phase at 0.1 uM after 48 hrs by flow cytometry. The class given is functional, cell-based. As to conditions: MDA-MB-468. The procedure, abridged: as §1
The test system of assay [7] is MCF7. As to the kind of experiment: Antiproliferative activity against human estrogen receptor positive MCF7 cells after 72 hrs by MTT assay in presence of aryl hydrocarbon receptor antagonist alpha-naphthoflavone. In kind it is functional. As to conditions: MCF7, 72 h.
The nature of assay [8]: Antiproliferative activity against estrogen receptor deficient human MDA468 cells after 72 hrs by MTT assay in presence of aryl hydrocarbon receptor antagonist alpha-naphthoflavone. Conditions: MDA-MB-468, 72 h. The class given is functional.
Assay [9] has as its target T1, Aryl hydrocarbon receptor (Rattus norvegicus, UniProt P41738).
T1 sequence (P41738 whole entry): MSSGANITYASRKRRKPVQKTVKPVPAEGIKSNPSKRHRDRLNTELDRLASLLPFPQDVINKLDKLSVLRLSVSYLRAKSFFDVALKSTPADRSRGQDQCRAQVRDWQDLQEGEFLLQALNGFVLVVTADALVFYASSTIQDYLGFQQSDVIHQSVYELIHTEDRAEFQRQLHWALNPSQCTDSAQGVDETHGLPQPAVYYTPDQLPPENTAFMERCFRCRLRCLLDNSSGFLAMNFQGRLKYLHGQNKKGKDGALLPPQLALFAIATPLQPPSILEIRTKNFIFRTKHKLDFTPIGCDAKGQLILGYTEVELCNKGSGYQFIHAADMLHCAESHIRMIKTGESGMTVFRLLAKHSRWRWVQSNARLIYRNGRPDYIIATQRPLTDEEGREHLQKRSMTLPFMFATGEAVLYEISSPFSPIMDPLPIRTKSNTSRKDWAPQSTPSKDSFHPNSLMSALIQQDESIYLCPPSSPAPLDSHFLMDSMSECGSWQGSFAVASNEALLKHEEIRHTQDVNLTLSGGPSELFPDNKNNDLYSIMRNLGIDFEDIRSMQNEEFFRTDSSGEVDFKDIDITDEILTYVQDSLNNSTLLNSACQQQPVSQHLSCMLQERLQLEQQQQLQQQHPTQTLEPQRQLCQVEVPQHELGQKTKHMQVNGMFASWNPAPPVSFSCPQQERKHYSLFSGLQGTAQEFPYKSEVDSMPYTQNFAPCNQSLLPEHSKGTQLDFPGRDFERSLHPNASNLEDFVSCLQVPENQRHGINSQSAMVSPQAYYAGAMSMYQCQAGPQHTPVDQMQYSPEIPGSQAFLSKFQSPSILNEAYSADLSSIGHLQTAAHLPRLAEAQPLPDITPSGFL
As to the kind of experiment: Displacement of [3H]tetrachlorodibenzo-p-dioxin from aryl hydrocarbon receptor in CRL:WI rat liver cytosol. The procedure, abridged:
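Aryl hydrocarbon receptor binding was measured in CRL:WI rat liver cytosol by displacement of [3H]tetrachlorodibenzo-p-dioxin. IC50 was determined, and Ki was also reported.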

A short description of assay [10]: Cell cycle arrest in estrogen receptor deficient human MDA468 cells assessed as accumulation at G2/M phase at 0.1 uM after 72 hrs by flow cytometry. The class given is functional, cell-based. Conditions: MDA-MB-468. The procedure, abridged: as §1

The structures appear in SMILES notation. Calls of active or inactive are those of the source. The rule behind the calls is not given here. Bounds are passed on as bounds.

32 molecules from ChEMBL document CHEMBL1156574, “Synthesis and biological properties of benzothiazole, benzoxazole, and chromen-4-one analogues of the potent antitumor agent 2-(3,4-dimethoxyphenyl)-5-fluorobenzothiazole (PMX 610, NSC 721648)” (J Med Chem, 2008) can be followed below.

On to `COc1ccc(-c2nc3cc(F)ccc3[nH]2)cc1OC`, for which the outcome in assay [1] and in assay [3] was inactive. Besides, the figures for the GI50 (in assay [2]; in the assay with MCF7 [4]) were 94.4 µM and 85.7 µM, respectively.
For the molecule `COc1cc(-c2nc3ccc(F)cc3o2)cc(OC)c1OC`, the GI50 in assay [2] came out at 0.037 µM; with MCF7 [4] it was 1.09 µM.
For `CCc1ccc2nc(-c3ccc(O)cc3)sc2c1` the same measures were more than 100 µM and more than 100 µM.
Taken in the same sequence, the figures for `COc1cccc(OC)c1-c1nc2cc(F)ccc2o1` were 22 µM and 58.1 µM.
For `CS(=O)(=O)c1ccc2nc(-c3ccc(O)cc3)sc2c1` the same measures were 42.2 µM and 62.3 µM.
As to `COc1ccccc1-c1nc2ccc(F)cc2o1`, the GI50 in [2] was 1.19 µM; in the assay on MCF7 [4], 0.82 µM.
As to `Fc1ccc2nc(-c3ccc4c(c3)OCO4)oc2c1`, the GI50 in assay [2] came to 6.77 µM; with MCF7 [4], 19.2 µM.
Consider `COc1ccc(-c2nc3cc(F)ccc3o2)cc1OC`, for which the result (in the assay with MDA-MB-468; in assay [1]; in [5]) was Active. Besides, the GI50 in assay [2] was determined as 0.33 µM; in the assay on MCF7 [4] it was 0.83 µM. Moreover, the result in [3] was inactive.
Turning to `Fc1ccc2oc(-c3ccc4c(c3)OCO4)nc2c1`, the values for the GI50 (in assay [2]; in the assay on MCF7 [4]) were 14.5 µM and 61.4 µM, respectively.
For `Oc1ccc(-c2nc3cc(F)ccc3s2)cc1` the same measures were 0.21 µM and 0.4 µM.
For `COc1ccc(-c2nc3cc(F)ccc3o2)cc1` the same measures were 0.76 µM and 22.7 µM.
Consider `COc1ccc(-c2nc3cc(F)ccc3s2)cc1OC`, for which the outcome in assay [6], in assay [10] and in [3] was Active. Besides, the GI50 is 0.514 µM in the assay on MCF7 [7], 0.27 µM in [8], less than 0.0001 µM in assay [2] and less than 0.0001 µM in the assay with MCF7 [4]. In [9], the IC50 came out at 0.025 µM. In assay [9], the Ki worked out at 0.0068 µM.
With `COc1ccc(-c2nc3ccc(F)cc3o2)c(OC)c1`, the results for the 50% growth inhibitory concentration (GI50) (in [2]; with MCF7 [4]) were 3.29 µM and 69.9 µM, respectively.
Taken in the same sequence, the figures for `COc1ccc(-c2nc3cc(F)ccc3o2)c(OC)c1` were 0.54 µM and 2.16 µM.
In the case of `COc1ccc(-c2cc(=O)c3cc(F)ccc3o2)cc1OC`, the GI50 in assay [2] came out at 20.6 µM; with MCF7 [4] it was 83.4 µM.
`COc1ccccc1-c1nc2cc(F)ccc2o1`: the GI50 amounted to 0.27 µM in assay [2] and 0.36 µM in the assay on MCF7 [4].
In the case of `Oc1ccc(-c2nc3ccc(F)cc3s2)cc1`, the GI50 in [2] worked out at 0.5 µM; in the assay with MCF7 [4] it was 54 µM.
For `Oc1cccc(-c2nc3cc(F)ccc3s2)c1` the same measures were 0.2 µM and 0.57 µM.
Taken in the same sequence, the figures for `COc1ccc(-c2nc3ccc(F)cc3o2)cc1` were 9.55 µM and 41 µM.
Turning to `COc1cccc(OC)c1-c1nc2ccc(F)cc2o1`, the GI50 in [2] was found to be 98.6 µM; in the assay with MCF7 [4], 90.7 µM.
For `COc1ccc(-c2nc3ccc(F)cc3o2)cc1OC` the same measures were 0.017 µM and 3.53 µM.
Taken in the same sequence, the figures for `COc1ccc2nc(-c3ccc(O)cc3)sc2c1` were 9.67 µM and 45.8 µM.
Taken in the same sequence, the figures for `CCOc1ccc2nc(-c3ccc(O)cc3)sc2c1` were more than 100 µM and more than 100 µM.
Regarding `COc1cccc(-c2nc3cc(F)ccc3o2)c1`, the GI50 was 0.87 µM in [2] and 39.5 µM in the assay with MCF7 [4].
Taken in the same sequence, the figures for `Oc1ccc(-c2nc3cc(C(F)(F)F)ccc3s2)cc1` were 0.1 µM and 13.8 µM.
Regarding `COc1cc(-c2nc3cc(F)ccc3o2)cc(OC)c1OC`, the GI50 worked out at 2.58 µM in assay [2] and 16 µM in the assay with MCF7 [4].
Taken in the same sequence, the figures for `COc1cccc(-c2nc3ccc(F)cc3o2)c1` were 2.02 µM and 35.1 µM.
As for `COc1cc(OC)cc(-c2nc3cc(F)ccc3o2)c1`, the GI50 in assay [2] came to 0.79 µM; in the assay with MCF7 [4], 45.4 µM.
As for `COc1ccc(-c2cc(=O)c3ccc(F)cc3o2)cc1OC`, the GI50 was determined as 0.45 µM in [2] and 27.9 µM in the assay on MCF7 [4].
For `COc1cc(OC)cc(-c2nc3ccc(F)cc3o2)c1` the same measures were 0.46 µM and 3.72 µM.
Taken in the same sequence, the figures for `Oc1ccc(-c2nc3ccc(Cl)cc3s2)cc1` were 0.28 µM and 26.5 µM.
Taken in the same sequence, the figures for `Oc1ccc(-c2nc3ccc(Br)cc3s2)cc1` were 0.28 µM and 4.16 µM.
